Legend:
L1210 = experiment: Antiproliferative activity against mouse L1210 cells after 2 days; assay type: functional, cell-based; conditions: L1210, 48 h
In short: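 Cells were seeded at 300,000–500,000 cells/mL and mixed 1:1 with compound dilutions. They were incubated at 37 °C for two days and counted with a Coulter counter. IC50 is the concentration that inhibits proliferation by 50%, given as mean ± SE from dose–response curves of at least three independent experiments.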

FM3A = experiment: Antiproliferative activity against mouse FM3A cells after 2 days; assay type: functional, cell-based; conditions: 48 h
[1] = Inhibition of bovine brain tubulin polymerization for 20 mins by turbidimetry; parameters: species or system Bos taurus
In short: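 Purified bovine brain tubulin (10 μM) preincubated with varying compound concentrations in glutamate buffer at 30 °C, cooled to 0 °C, GTP added, then warmed to 30 °C in a recording spectrophotometer.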

[2] = Antiproliferative activity against human Molt4/C8 cells after 3 days; conditions: MOLT-4, 72 h
Bos taurus = species on record: Bos taurus; experiment: Displacement of [3H]colchicine from bovine brain tubulin at 1 uM
In short: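 Purified bovine brain tubulin (1 μM) was incubated with 5 μM [3H]colchicine and 1 μM test compound. The read-out is percent inhibition of radiolabelled colchicine binding.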

K562 [3] = experiment: Cell cycle arrest in human K-562 cells assessed as accumulation at G0/G1 phase at 115 nM after 24 hrs by flow cytometry; assay type: functional
In short: (§1)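 K562 cells exposed 24 h to compound, then washed once in ice-cold PBS. Resuspended at 1 × 10⁶ per mL in hypotonic propidium iodide 50 μg/mL with 0.1% sodium citrate and 0.03% (v/v) nonidet P-40, 30 min. Fluorescence read by flow cytometry as a single-parameter histogram. Sub-G0-G1, G0-G1, S and G2-M fractions compared with untreated control.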

K562 [4] = experiment: Cell cycle arrest in human K-562 cells assessed as accumulation at S phase at 115 nM after 24 hrs by flow cytometry; assay type: functional; in short: as §1
K562 [5] = experiment: Cell cycle arrest in human K-562 cells assessed as accumulation at G2/M phase at 115 nM after 24 hrs by flow cytometry; assay type: functional; in short: as §1
K562 [6] = experiment: Cell cycle arrest in human K-562 cells assessed as accumulation at sub G0/G1 phase at 115 nM after 24 hrs by flow cytometry; assay type: functional; in short: as §1
K562 [7] = experiment: Cell cycle arrest in human K-562 cells assessed as accumulation at G0/G1 phase at 120 nM after 24 hrs by flow cytometry; assay type: functional
K562 [8] = experiment: Cell cycle arrest in human K-562 cells assessed as accumulation at S phase at 120 nM after 24 hrs by flow cytometry; assay type: functional
K562 [9] = experiment: Cell cycle arrest in human K-562 cells assessed as accumulation at G2/M phase at 120 nM after 24 hrs by flow cytometry; assay type: functional
K562 [10] = experiment: Cell cycle arrest in human K-562 cells assessed as accumulation at sub G0/G1 phase at 120 nM after 24 hrs by flow cytometry; assay type: functional
K562 [11] = experiment: Cytotoxicity against human K-562 after 24 hrs; assay type: functional, cell-based; conditions: K562, 24 h
K562 [12] = experiment: Cell cycle arrest in human K-562 cells assessed as accumulation at G0/G1 phase at 85 nM after 24 hrs by flow cytometry; assay type: functional
K562 [13] = experiment: Cell cycle arrest in human K-562 cells assessed as accumulation at S phase at 85 nM after 24 hrs by flow cytometry; assay type: functional
K562 [14] = experiment: Cell cycle arrest in human K-562 cells assessed as accumulation at G2/M phase at 85 nM after 24 hrs by flow cytometry; assay type: functional
K562 [15] = experiment: Cell cycle arrest in human K-562 cells assessed as accumulation at sub G0/G1 phase at 85 nM after 24 hrs by flow cytometry; assay type: functional
K562 [16] = experiment: Cell cycle arrest in human K-562 cells assessed as accumulation at G0/G1 phase at 212 nM after 24 hrs by flow cytometry; assay type: functional; in short: as §1
K562 [17] = experiment: Cell cycle arrest in human K-562 cells assessed as accumulation at S phase at 212 nM after 24 hrs by flow cytometry; assay type: functional; in short: as §1
K562 [18] = experiment: Cell cycle arrest in human K-562 cells assessed as accumulation at G2/M phase at 212 nM after 24 hrs by flow cytometry; assay type: functional; in short: as §1
K562 [19] = experiment: Cell cycle arrest in human K-562 cells assessed as accumulation at sub G0/G1 phase at 212 nM after 24 hrs by flow cytometry; assay type: functional; in short: as §1
K562 [20] = experiment: Cell cycle arrest in human K-562 cells assessed as accumulation at S phase at 68 nM after 24 hrs by flow cytometry; assay type: functional
K562 [21] = experiment: Cell cycle arrest in human K-562 cells assessed as accumulation at G0/G1 phase at 68 nM after 24 hrs by flow cytometry; assay type: functional
K562 [22] = experiment: Cell cycle arrest in human K-562 cells assessed as accumulation at G2/M phase at 68 nM after 24 hrs by flow cytometry; assay type: functional
K562 [23] = experiment: Cell cycle arrest in human K-562 cells assessed as accumulation at sub G0/G1 phase at 68 nM after 24 hrs by flow cytometry; assay type: functional
K562 [24] = experiment: Cell cycle arrest in human K-562 cells assessed as accumulation at G0/G1 phase at 400 nM after 24 hrs by flow cytometry; assay type: functional
K562 [25] = experiment: Cell cycle arrest in human K-562 cells assessed as accumulation at S phase at 400 nM after 24 hrs by flow cytometry; assay type: functional
K562 [26] = experiment: Cell cycle arrest in human K-562 cells assessed as accumulation at G2/M phase at 400 nM after 24 hrs by flow cytometry; assay type: functional
K562 [27] = experiment: Cell cycle arrest in human K-562 cells assessed as accumulation at sub G0/G1 phase at 400 nM after 24 hrs by flow cytometry; assay type: functional

SMILES | IC50 (L1210) [µM] | IC50 (FM3A) [µM] | IC50 [1] [µM] | Activity (Bos taurus) [%] | also measured
COc1cc(C(=O)c2oc3c(OC)cccc3c2N(C)C)cc(OC)c1OC | 1.1 | 1.2 |  |  | 
COc1ccc2c(N)c(C(=O)c3cc(OC)c(OC)c(OC)c3)n(C)c2c1 |  |  | 4.6 |  | 
COc1cc(C(=O)c2oc3cccc(OC)c3c2N(C)C)cc(OC)c1OC | > 10 | > 10 |  |  | IC50 [2]: > 10 µM
COc1ccc2c(N)c(C(=O)c3cc(OC)c(OC)c(OC)c3)[nH]c2c1 |  |  | > 40 |  | 
COc1ccc2oc(C(=O)c3cc(OC)c(OC)c(OC)c3)c(N(C)C)c2c1 | 1.4 | 1.2 |  |  | 
COc1cc(C(=O)c2oc3ccccc3c2N)cc(OC)c1OC | > 10 | > 10 |  |  | 
COc1ccc2c(NC(=O)CI)c(C(=O)c3cc(OC)c(OC)c(OC)c3)oc2c1 | 0.17 | 0.26 | 1.8 | 54 | Activity (K562 [3]): 23%; Activity (K562 [4]): 56%; Activity (K562 [5]): 21%; Activity (K562 [6]): 33%
COc1ccc2c(N)c(C(=O)c3cc(OC)c(OC)c(OC)c3)oc2c1 | 0.43 | 0.28 | 1.1 | 73 | Activity (K562 [7]): 11%; Activity (K562 [8]): 45%; Activity (K562 [9]): 44%; Activity (K562 [10]): 15%; IC50 (K562 [11]): 0.12 µM
COc1cc(C(=O)c2oc3cccc(OC)c3c2N)cc(OC)c1OC | 7.5 | 7.9 |  |  | 
COc1ccc2c(NC(C)=O)c(C(=O)c3cc(OC)c(OC)c(OC)c3)oc2c1 | 0.094 | 0.1 | 1.6 | 51 | IC50 (K562 [11]): 0.085 µM; Activity (K562 [12]): 27%; Activity (K562 [13]): 36%; Activity (K562 [14]): 37%; Activity (K562 [15]): 12%
COc1cc(C(=O)c2oc3c(OC)cccc3c2N)cc(OC)c1OC | > 10 | > 10 |  |  | 
COc1ccc2c(NC(=O)CBr)c(C(=O)c3cc(OC)c(OC)c(OC)c3)oc2c1 | 0.48 | 0.56 | 2.3 |  | Activity (K562 [16]): 6%; Activity (K562 [17]): 27%; Activity (K562 [18]): 67%; Activity (K562 [19]): 15%
COc1cc(C(=O)c2oc3ccccc3c2N(C)C)cc(OC)c1OC | > 10 | 8.8 |  |  | 
COc1ccc2oc(C(=O)c3cc(OC)c(OC)c(OC)c3)c(N)c2c1 | > 10 | > 10 |  |  | 
COc1ccc2c(N(C)C)c(C(=O)c3cc(OC)c(OC)c(OC)c3)oc2c1 | 0.065 | 0.059 | 0.9 | 76 | Activity (K562 [20]): 32%; Activity (K562 [21]): 38%; Activity (K562 [22]): 30%; Activity (K562 [23]): 13%
COc1ccc2c(NC(=O)CCl)c(C(=O)c3cc(OC)c(OC)c(OC)c3)oc2c1 | 1.1 | 1.1 | 2 | 47 | IC50 (K562 [11]): 0.4 µM; Activity (K562 [24]): 23%; Activity (K562 [25]): 44%; Activity (K562 [26]): 33%; Activity (K562 [27]): 13%
COc1ccc2c(N)c(C(=O)c3cc(OC)c(OC)c(OC)c3)sc2c1 | 0.039 | 0.046 | 1.3 | 60 | 
